Source: PubChem (several laboratories)
Shown are actives, neighbours in structure and some others; about 2.4% of the full set was active somewhere.
MPTP block: blocks calcium-induced mitochondrial swelling; isolated mouse mitochondria, Ca2+ swelling absorbance, 30 min; inhibition, % at 10 µM; 360,000 tested, 1.4% active; AID 602449;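 active means inhibition of 50% or more, scaled per plate between neutral and stimulator controls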
NR2E3 ag-1: NR2E3 (human) agonism; Q9Y5X4; GST-NR2E3/biotin-RetCOR TR-FRET, 1536-well; inhibition of corepressor binding, % at 4.78 µM; 320,000 tested, 0.12% active; AID 2300;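 active means percent inhibition above the cutoff of mean plus 3 SD of all tested compounds, set per screening campaign, cut at about 20% in these data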
Target sequence (Q9Y5X4 whole entry, looked up): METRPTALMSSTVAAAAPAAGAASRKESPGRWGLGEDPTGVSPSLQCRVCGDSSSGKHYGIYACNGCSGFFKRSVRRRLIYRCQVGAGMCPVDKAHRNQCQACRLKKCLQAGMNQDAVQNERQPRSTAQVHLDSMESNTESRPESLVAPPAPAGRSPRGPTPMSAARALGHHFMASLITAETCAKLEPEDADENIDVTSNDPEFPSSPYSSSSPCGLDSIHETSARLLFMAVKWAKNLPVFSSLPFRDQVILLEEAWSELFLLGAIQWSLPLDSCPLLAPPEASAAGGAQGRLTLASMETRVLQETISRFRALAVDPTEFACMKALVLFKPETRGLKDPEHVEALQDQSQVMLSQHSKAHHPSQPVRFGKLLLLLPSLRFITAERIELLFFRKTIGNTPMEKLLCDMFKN
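Assay system: NR2E3–RetCOR corepressor complex. Quantity: 1.35 nM GST-NR2E3. Buffer or medium: pH 7.5 Tris-based buffer. Reagent: biotinylated RetCOR corepressor at 7 nM final. Schedule: 5 h at 4 °C. Detection: TR-FRET, emission read at 617 and 671 nm. Replicates: one well per compound, singlicate testing.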
NR2E3 ag-2: human photoreceptor-specific nuclear receptor agonism; CHO-S Gal4-NCOR/VP16-NR2E3 two-hybrid, luciferase; inhibition of corepressor binding, % at 3.98 µM; 360,000 tested, 0.35% active; AID 602229;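 active means inhibition above the mean of all tested compounds plus 3 SD, cut at about 70% in these data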;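 further: higher means lower luciferase signal from less NR2E3 corepressor binding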
Jurkat NFkB inh: inhibitors of the PMA/ionomycin-induced NF-kB reporter in Jurkat cells; PMA/ionomycin-induced NF-kB luciferase reporter, luminescence; inhibition, % at 4 µM; 330,000 tested, 0.53% active; AID 435003; in the data active means inhibition above about 50%
aDG glyco up: increases alpha dystroglycan glycosylation; Pro5-aDG cells, alpha-DG glycosylation AlphaScreen (IIH6); 0% Pro5, 100% B10-LARGE cell signal; activation, % at 10 µM; 360,000 tested, 0.22% active; AID 624168;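 active means activation of at least 8% versus controls, or a plate z-score of at least 8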;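 further: Pro5 are CHO cells carrying HIG-tagged alpha-DG that lacks glycosylation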
697 NFkB inh: inhibitors of the PMA/ionomycin-induced NF-kB reporter in 697 B cells | 697 B-cell NF-kB luciferase reporter, 16 h | inhibition, % at 4 µM | 330,000 tested, 0.33% active | AID 435022; in the data active means inhibition above about 35%
Jurkat NFkB conf: inhibitors of the PMA/ionomycin-induced NF-kB reporter in Jurkat cells, retest. AID 435020. Jurkat NF-kB luciferase, 16 h. shares compounds with Jurkat NFkB inh. 2,700 tested, 27% active. inhibition, % at 4 µM;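 active means inhibition reaching about 45% at 4 µM in either replicate, limit read from the data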
Of the large screens only hits and unclear results are named; the others gave an inactive call (follow-up assays come after a bar, where shown).

Cc1ccc(-c2nc3ccc(Cl)cc3n2OC(C)C(=O)O)cc1 (stereo not given)	none | Jurkat NFkB conf inactive
CC(C)C[C@H]1CNC(=O)C(=O)N1CC1CCN(CCc2ccccc2)CC1	none (no result: NR2E3 ag-1, Jurkat NFkB inh, 697 NFkB inh)
Cc1ccc(O)c(-c2cc(C(=O)Nc3ccc(S(=O)(=O)N4CC(C)OC(C)C4)cc3)[nH]n2)c1 (stereo not given)	none
CC(OC(=O)CCc1ccccc1)C(=O)Nc1ncc(Cl)cc1Cl (stereo not given)	none
COc1ccc(C=C2c3ccccc3C(=O)c3ccccc32)c(OC)c1	Jurkat NFkB inh 65.7 | Jurkat NFkB conf 61.1
COc1cc(NC(=O)c2cc(-c3ccc4c(c3)OCO4)on2)cc(OC)c1OC	Jurkat NFkB inh 66.3 | Jurkat NFkB conf inactive
Cc1ccc(S(=O)(=O)N2CCCN(C(=O)CNC(=O)c3cccc(C)c3)CC2)cc1	none
COc1ccccc1Nc1c2c(nc3ccccc13)CCC2	Jurkat NFkB inh 52 | Jurkat NFkB conf inactive
Cc1cn([C@H]2C[C@H](O)[C@@H](CNCc3cnc(N4CCOCC4)nc3)O2)c(=O)[nH]c1=O	none (no result: NR2E3 ag-1, Jurkat NFkB inh, 697 NFkB inh)
COc1ccccc1-c1c(NC(=O)c2ccco2)n(C)c2ccccc2c1=O	none (no result: MPTP block, NR2E3 ag-2, aDG glyco up)
COC(=O)C1(C(=O)OC)C2C(=O)C3C(C21)C3(C(=O)OC(C)(C)C)C(=O)OC(C)(C)C (stereo not given)	none (no result: NR2E3 ag-1, Jurkat NFkB inh, 697 NFkB inh)
COc1ccccc1N1CCN(c2ccnc3cc(Cl)ccc23)CC1	Jurkat NFkB inh 68 | Jurkat NFkB conf inactive
Cc1ccc2[nH]c(-c3cccc(F)c3)cc(=O)c2c1	Jurkat NFkB inh 52.3 | Jurkat NFkB conf inactive
COC(=O)Nc1ccc(S(=O)(=O)N2CCCc3ccccc32)cc1	Jurkat NFkB inh 60.8 | Jurkat NFkB conf 55.7
CN(C)c1ccc(/C=N/n2ncc3ccccc32)cc1	none | Jurkat NFkB conf inactive
COc1ccc(C2=Nn3c([n+](C)c4ccccc43)SC2)cc1	Jurkat NFkB inh 54.0 | Jurkat NFkB conf 63.5
Clc1ccccc1-c1ccc2ncnc(NCc3ccc4c(c3)OCO4)c2c1	none
CC1Sc2ccc(S(=O)(=O)N3CCC(C(=O)NCc4ccc(Cl)cc4)CC3)cc2NC1=O (stereo not given)	none
COc1cccc(-c2cc(=O)c3cc(NC(=O)c4ccc(N(C)C)cc4)ccc3[nH]2)c1	Jurkat NFkB inh 87.3 (no result: MPTP block, NR2E3 ag-2, aDG glyco up) | Jurkat NFkB conf 57.1
O=c1cc(-c2ccccc2)[nH]c2cc(Cl)ccc12	Jurkat NFkB inh 65.2 | Jurkat NFkB conf 60.8
COc1cccc(NC(=O)Nc2nnc(COCCO)s2)c1	none (no result: NR2E3 ag-1, Jurkat NFkB inh, 697 NFkB inh)
Clc1ccccc1CSc1nnc([C@@H]2CCCN2)o1	none
NC(=S)N/N=C/c1ccccc1O	none
CCOc1ccc(S(=O)(=O)N2CCC(C(=O)NCC3CCCO3)CC2)cc1 (stereo not given)	none
Cc1nc(SCc2nc3ccc(Br)cc3[nH]2)c2oc3ccccc3c2n1	none (no result: NR2E3 ag-1)
O=C(COC(=O)c1cc(S(=O)(=O)N2CCCCC2)ccc1N1CCOCC1)c1ccccc1Cl	none (no result: NR2E3 ag-1, Jurkat NFkB inh, 697 NFkB inh)
CC(C)CN(C(=O)CSc1ncnc2ccccc12)C1CCS(=O)(=O)C1 (stereo not given)	none
CCc1ccc(CNC(=O)C2CCN(S(=O)(=O)N3CC(C)CC(C)C3)CC2)cc1 (stereo not given)	none
O=C(c1ccc(C(F)(F)F)cc1)N(CCCn1ccnc1)C(c1ccccn1)c1nc2ccccc2[nH]1 (stereo not given)	none (no result: NR2E3 ag-1, Jurkat NFkB inh, 697 NFkB inh)
O=C(NC1CCCC1)C1C(c2ccc(C(F)(F)F)cc2)=Nc2ccccc2N1C(=O)c1cccc(C(F)(F)F)c1 (stereo not given)	none (no result: NR2E3 ag-1, NR2E3 ag-2, Jurkat NFkB inh, 697 NFkB inh)
CN(C)S(=O)(=O)c1ccc(Cl)c(NC(=O)CN2CCNC(=O)C2)c1	none
CN(C)c1ccc2c(c1)OC(N)=C(C#N)C2c1cccc(F)c1 (stereo not given)	Jurkat NFkB inh 77 | Jurkat NFkB conf 55
Cn1c(=O)oc2cc(S(=O)(=O)N3CCCc4ccccc43)ccc21	Jurkat NFkB inh 55.4 | Jurkat NFkB conf inactive
COc1ncnc2c1ncn2CCCNCC(C)c1ccccc1 (stereo not given)	none (no result: NR2E3 ag-1, Jurkat NFkB inh, 697 NFkB inh)
COC(=O)c1c(NC(=O)CSc2ncnc3ccccc23)sc(C)c1C	none
NC(=O)c1ccsc1NC(=O)CSc1nnc(Nc2ccccc2)s1	none
Cc1ccc(C(=O)Nc2ccc3c4c(cccc24)CC3)cc1[N+](=O)[O-]	Jurkat NFkB inh 85 | Jurkat NFkB conf inactive
Cc1c(C(=O)NCCSCc2cccc(C(F)(F)F)c2)cnn1-c1ccc(F)cc1	none
COc1ccc([C@H]2CN(c3ccc(OC)cc3)C(=O)[C@@H]2CC(=O)Nc2ccccc2)cc1	none (no result: NR2E3 ag-1, Jurkat NFkB inh, 697 NFkB inh)
O=C(C1CCC1)N1CCc2cc(S(=O)(=O)NCc3ccco3)ccc21	none
C=CCOc1c(Cl)cc(CNc2ccc(C)c(Cl)c2)cc1OC	Jurkat NFkB inh 60 (no result: MPTP block, NR2E3 ag-2, aDG glyco up) | Jurkat NFkB conf inactive
O=C(CSC(=S)N1CCCC1)c1cc(Br)cc(Br)c1O	none (no result: MPTP block, NR2E3 ag-2, aDG glyco up)
CCOC(=O)Cc1csc(NC(=O)C(C)c2ccc([N+](=O)[O-])cc2)n1 (stereo not given)	none
CN1Cc2sc(NC(=S)NC(=O)c3ccccc3)c(C#N)c2CC1(C)C	none (no result: MPTP block, NR2E3 ag-2, aDG glyco up)
O=C1C(=O)N(c2ccccn2)C(c2cccc([N+](=O)[O-])c2)/C1=C(/O)c1ccc(Br)cc1 (stereo not given)	none
Cc1ccc(C(=O)OCc2c(C)noc2C)cc1NC(=O)c1ccco1	none
CC(C)c1ccc(N2C(=O)CC(NNC(=O)c3ccccc3Cl)C2=O)cc1 (stereo not given)	none
COc1cc(C(=O)COC(=O)c2c(C)noc2C)cc(OC)c1OC	none (no result: NR2E3 ag-1) | Jurkat NFkB conf inactive
CCOC(=O)c1sc(N)nc1C(F)(F)F	none (no result: NR2E3 ag-1, Jurkat NFkB inh, 697 NFkB inh)
COc1cc(OC)cc(-c2nc3cc(C)ccc3o2)c1	none | Jurkat NFkB conf inactive
CC(C)[C@H](NC(=O)c1ccc([N+](=O)[O-])cc1Cl)C(=O)N1CCN(C/C=C/c2ccccc2)CC1	none (no result: NR2E3 ag-1)
Nc1nn2cc(-c3ccccc3)nc2c2ccccc12	none | Jurkat NFkB conf inactive
CC(=O)N(C)C1=C(N2CCOCC2)C(=O)c2ccccc2C1=O	Jurkat NFkB inh 87, aDG glyco up 5.5 | Jurkat NFkB conf 79
Cc1nn(CC(=O)Nc2ccc3c(c2)OCCO3)c(C)c1[N+](=O)[O-]	none (no result: NR2E3 ag-1)
O=C(Nc1ccc2c(c1)OCCO2)Nc1ccc2c(c1)OCO2	none | Jurkat NFkB conf inactive
COc1ccccc1CNS(=O)(=O)c1ccc(-c2cc(C)no2)cc1	Jurkat NFkB inh 60.4 | Jurkat NFkB conf 48.2
CSCCC(NC(=O)COc1ccccc1)C(=O)N(C)CC(=O)Nc1c(C)cccc1C (stereo not given)	none
CCOc1ccc(/C=N/NC(=O)c2nnn(-c3nonc3N)c2-c2cccs2)cc1	none
O=C(CN1C(=O)C2CCCCC2C1=O)Nc1cc([N+](=O)[O-])ccc1F (stereo not given)	none
Oc1ccc(Nc2ccnc3cc(Cl)ccc23)cc1	none
